≈ marks a conversion by molar mass, not a printed value.
Assays:
Format in all cases: functional
Streptococcus pneumoniae [1] = test: Antibacterial activity against Streptococcus pneumoniae assessed as intermediate isolates by CLSI M100-S17 method
Outline: (§1)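 CLSI broth microdilution on clinical isolates, using frozen in-house-prepared panels of test and comparator agents. MICs were read after 20 to 24 h incubation at 35°C in ambient air. Susceptible/intermediate categories were assigned by CLSI M100-S17 guidelines.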

Streptococcus pneumoniae [2] = test: Antibacterial activity against Streptococcus pneumoniae by CLSI M100-S17 method
Streptococcus pneumoniae [3] = test: Antibacterial activity against Streptococcus pneumoniae assessed as susceptible isolates by CLSI M100-S17 method; outline: as §1
Streptococcus pneumoniae [4] = test: Antibacterial activity against Streptococcus pneumoniae assessed as resistant isolates by CLSI M100-S17 method
Outline: (§2)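 Clinical isolates were tested by CLSI broth microdilution in frozen, in-house-prepared 96-well panels of the test agent and comparator agents. MICs were read and classed as susceptible, intermediate or resistant using CLSI M100-S17 breakpoints. The value is the share of isolates in each category.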

Staphylococcus aureus [5] = test: Antibacterial activity against methicillin-resistant Staphylococcus aureus assessed as resistant isolates by CLSI M100-S17 method
Streptococcus pyogenes [6] = test: Antibacterial activity against Streptococcus pyogenes assessed as intermediate isolates by CLSI M100-S17 method; outline: as §1
Streptococcus agalactiae [7] = test: Antibacterial activity against Streptococcus agalactiae assessed as susceptible isolates by CLSI M100-S17 method; outline: as §1
Enterococcus faecium = test: Antibacterial activity against Enterococcus faecium by CLSI M100-S17 method
Staphylococcus aureus [8] = test: Antibacterial activity against methicillin-resistant Staphylococcus aureus assessed as susceptible isolates by CLSI M100-S17 method
Streptococcus pyogenes [9] = test: Antibacterial activity against Streptococcus pyogenes assessed as resistant isolates by CLSI M100-S17 method; outline: as §2
Staphylococcus aureus [10] = test: Antibacterial activity against methicillin-resistant Staphylococcus aureus assessed as intermediate isolates by CLSI M100-S17 method
Streptococcus agalactiae [11] = test: Antibacterial activity against Streptococcus agalactiae assessed as resistant isolates by CLSI M100-S17 method; outline: as §2
[12] = system: Staphylococcus epidermidis; test: Antibacterial activity against methicillin-susceptible Staphylococcus epidermidis assessed as intermediate isolates by CLSI M100-S17 method
[13] = system: Staphylococcus epidermidis; test: Antibacterial activity against methicillin-resistant Staphylococcus epidermidis assessed as susceptible isolates by CLSI M100-S17 method
Staphylococcus aureus [14] = test: Antibacterial activity against methicillin-resistant Staphylococcus aureus by CLSI M100-S17 method
Staphylococcus aureus [15] = test: Antibacterial activity against methicillin-susceptible Staphylococcus aureus by CLSI M100-S17 method
Streptococcus pyogenes [16] = test: Antibacterial activity against Streptococcus pyogenes assessed as susceptible isolates by CLSI M100-S17 method; outline: as §1
[17] = system: Staphylococcus epidermidis; test: Antibacterial activity against methicillin-susceptible Staphylococcus epidermidis assessed as resistant isolates by CLSI M100-S17 method
Enterococcus faecalis = test: Antibacterial activity against Enterococcus faecalis by CLSI M100-S17 method
Streptococcus agalactiae [18] = test: Antibacterial activity against Streptococcus agalactiae by CLSI M100-S17 method
[19] = system: Staphylococcus epidermidis; test: Antibacterial activity against methicillin-resistant Staphylococcus epidermidis assessed as resistant isolates by CLSI M100-S17 method
Staphylococcus aureus [20] = test: Antibacterial activity against methicillin-susceptible Staphylococcus aureus assessed as resistant isolates by CLSI M100-S17 method
Staphylococcus aureus [21] = test: Antibacterial activity against methicillin-susceptible Staphylococcus aureus assessed as susceptible isolates by CLSI M100-S17 method
Staphylococcus aureus [22] = test: Antibacterial activity against methicillin-susceptible Staphylococcus aureus assessed as intermediate isolates by CLSI M100-S17 method
Streptococcus agalactiae [23] = test: Antibacterial activity against Streptococcus agalactiae assessed as intermediate isolates by CLSI M100-S17 method; outline: as §1
[24] = system: Staphylococcus epidermidis; test: Antibacterial activity against methicillin-susceptible Staphylococcus epidermidis assessed as susceptible isolates by CLSI M100-S17 method
[25] = system: Staphylococcus epidermidis; test: Antibacterial activity against methicillin-susceptible Staphylococcus epidermidis by CLSI M100-S17 method
[26] = system: Staphylococcus epidermidis; test: Antibacterial activity against methicillin-resistant Staphylococcus epidermidis by CLSI M100-S17 method

## CO/N=C(\C(=O)N[C@@H]1C(=O)N2C(C(=O)O)=C(CSc3nc(=O)c(O)nn3C)CS[C@H]12)c1csc(N)n1 [CEFTRIAXONE]
Streptococcus pneumoniae [1]
  Activity: 0.2%
Streptococcus pneumoniae [2]
  MIC50: ≤ 0.06 µg/mL
  MIC90: 0.12 µg/mL (≈ 0.216 µM)
Streptococcus pneumoniae [3]
  Activity: 99.7%
Streptococcus pneumoniae [4]
  Activity: 0.1%

## CCC[C@@H]1C[C@@H](C(=O)N[C@@H]([C@H]2O[C@H](SC)[C@H](O)[C@@H](O)[C@H]2O)[C@H](C)Cl)N(C)C1 [CLINDAMYCIN]
Staphylococcus aureus [5]
  Activity: 61.8%
Streptococcus pyogenes [6]
  Activity: 0%
Streptococcus agalactiae [7]
  Activity: 85.2%
Enterococcus faecium
  MIC50: > 8 µg/mL
  MIC90: > 8 µg/mL
Staphylococcus aureus [8]
  Activity: 37.9%
Streptococcus pyogenes [9]
  Activity: 2.7%
Staphylococcus aureus [10]
  Activity: 0.3%
Streptococcus agalactiae [11]
  Activity: 12.5%
[12]
  Activity: 0%
[13]
  Activity: 10%
Staphylococcus aureus [14]
  MIC50: > 8 µg/mL
  MIC90: > 8 µg/mL
Staphylococcus aureus [15]
  MIC50: ≤ 0.12 µg/mL
  MIC90: ≤ 0.12 µg/mL
Streptococcus pyogenes [16]
  Activity: 97.3%
[17]
  Activity: 38.9%
Enterococcus faecalis
  MIC50: > 8 µg/mL
  MIC90: > 8 µg/mL
Streptococcus agalactiae [18]
  MIC50: ≤ 0.06 µg/mL
  MIC90: > 8 µg/mL
[19]
  Activity: 90%
Staphylococcus aureus [20]
  Activity: 8.6%
Staphylococcus aureus [21]
  Activity: 91%
Staphylococcus aureus [22]
  Activity: 0.4%
Streptococcus agalactiae [23]
  Activity: 2.3%
[24]
  Activity: 61.1%
[25]
  MIC50: ≤ 0.12 µg/mL
  MIC90: > 8 µg/mL
[26]
  MIC50: > 8 µg/mL

## C[C@H]1COc2c(N3CCN(C)CC3)c(F)cc3c(=O)c(C(=O)O)cn1c23.C[C@H]1COc2c(N3CCN(C)CC3)c(F)cc3c(=O)c(C(=O)O)cn1c23.O [LEVOFLOXACIN]
Streptococcus pneumoniae [1]
  Activity: 0%
Streptococcus pneumoniae [2]
  MIC50: 0.5 µg/mL
  MIC90: 1 µg/mL
Streptococcus pneumoniae [3]
  Activity: 99.4%
Streptococcus pneumoniae [4]
  Activity: 0.6%
